Laboratory results from ChEMBL document CHEMBL4689842, “EUbOPEN Chemogenomics Library wave 1” (2021).
Several values for one entry are separate records, joined by “and”; a condition that tells them apart may be missing. Identical values can stand only once.

System: HEK-293T
Experiment: Multiplex assay against HEK293T;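 for Population Tubulin-Different-Phenotype (%): share of the cells with healthy nuclei that show this phenotype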
Assay type: toxicity, cell-based
Conditions: human
Summary of the method: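 At seeding, live cells were stained with Hoechst33342, BioTracker Green Microtubule Cytoskeleton Dye, MitoTracker Red and Annexin V Alexa Fluor 680. After compound addition they were imaged on a CQ1 microscope at 37°C and 5% CO2, and CellPathfinder machine-learning gating sorted them into Hoechst high-intensity objects or normal cells, with normal cells further split into healthy, pyknosed or fragmented nuclei and pyknosed cells into mitotic or apoptotic. Tubulin, mitochondrial-mass and membrane-permeability phenotypes are given as per cents of cells with healthy nuclei.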

[1] = 12 h, 10 µM, compound concentration 10 uM, replicate 1
[2] = 12 h, 10 µM, compound concentration 10 uM, replicate 2
[3] = 24 h, 10 µM, compound concentration 10 uM, replicate 1
[4] = 24 h, 10 µM, compound concentration 10 uM, replicate 2
[5] = 12 h, 1 µM, compound concentration 1 uM, replicate 1
[6] = 12 h, 1 µM, compound concentration 1 uM, replicate 2
[7] = 24 h, 1 µM, compound concentration 1 uM, replicate 1
[8] = 24 h, 1 µM, compound concentration 1 uM, replicate 2

Question: `CCN(CC)S(=O)(=O)Nc1cccc(-c2ccc3c(NC(=O)C4CC4)n[nH]c3c2)c1` was tested. Which “Population Apoptotic (%)” value [1] did it give?
Answer: 14% and 17%

Question: What about the “Population Fragmented Nuclei (%)” value [1] of the same compound?
Answer: 23% and 22%

Question: And the “Population Healthy Nuclei (%)” value [1]?
Answer: 31% and 60%

Question: What about the “Population Hoechst High Intensity Objects (%)” value [1] of the same compound?
Answer: 17% and 14%

Question: And the “Population Membrane Permeable-Phenotype (%)” value [1]?
Answer: 7% and 4%

Question: And the “Population Mitochondria Different-Phenotype (%)” value [1]?
Answer: 5% and 3%

Question: And the “Population Mitotic Cells (%)” value [1]?
Answer: 85% and 82%

Question: What about the “Population Normal (%)” value [1] of the same compound?
Answer: 82% and 85%

Question: What about the “Population Pyknosed Nuclei (%)” value [1] of the same compound?
Answer: 45% and 17%

Question: What about the “Population Tubulin-Different-Phenotype (%)” value [1] of the same compound?
Answer: 6% and 1%

Question: What about the “Total Cell Count” value [1] of the same compound?
Answer: 531 and 471

Question: And the “Population Apoptotic (%)” value [2]?
Answer: 13% and 5%

Question: And the “Population Healthy Nuclei (%)” value [2]?
Answer: 76% and 84%

Question: And the “Population Hoechst High Intensity Objects (%)” value [2]?
Answer: 4% and 2%

Question: What about the “Population Membrane Permeable-Phenotype (%)” value [2] of the same compound?
Answer: 1% and 0%

Question: What about the “Population Mitotic Cells (%)” value [2] of the same compound?
Answer: 86% and 94%

Question: And the “Population Normal (%)” value [2]?
Answer: 95% and 97%

Question: What about the “Population Tubulin-Different-Phenotype (%)” value [2] of the same compound?
Answer: 10% and 4%

Question: And the “Total Cell Count” value [2]?
Answer: 940 and 1848

Question: What about the “Population Apoptotic (%)” value [3] of the same compound?
Answer: 19% and 16%

Question: What about the “Population Fragmented Nuclei (%)” value [3] of the same compound?
Answer: 22% and 21%

Question: What about the “Population Healthy Nuclei (%)” value [3] of the same compound?
Answer: 34% and 70%

Question: What about the “Population Hoechst High Intensity Objects (%)” value [3] of the same compound?
Answer: 14% and 9%

Question: What about the “Population Membrane Permeable-Phenotype (%)” value [3] of the same compound?
Answer: 7% and 8%

Question: What about the “Population Mitotic Cells (%)” value [3] of the same compound?
Answer: 80% and 83%

Question: What about the “Population Normal (%)” value [3] of the same compound?
Answer: 85% and 90%

Question: What about the “Total Cell Count” value [3] of the same compound?
Answer: 487 and 501

Question: What about the “Population Apoptotic (%)” value [4] of the same compound?
Answer: 4% and 8%

Question: And the “Population Healthy Nuclei (%)” value [4]?
Answer: 67% and 71%

Question: And the “Population Hoechst High Intensity Objects (%)” value [4]?
Answer: 4% and 6%

Question: And the “Population Membrane Permeable-Phenotype (%)” value [4]?
Answer: 2% and 1%

Question: What about the “Population Mitochondria Different-Phenotype (%)” value [4] of the same compound?
Answer: 22%

Question: What about the “Population Mitotic Cells (%)” value [4] of the same compound?
Answer: 95% and 91%

Question: What about the “Population Normal (%)” value [4] of the same compound?
Answer: 95% and 93%

Question: For `COc1ccc(S(=O)(=O)N(CCO)c2ccccc2CN(C)C/C=C/c2ccc(Cl)cc2)cc1.O=P(O)(O)O`, which “Population Apoptotic (%)” value [5] is on record?
Answer: 42%

Question: What about the “Population Fragmented Nuclei (%)” value [5] of the same compound?
Answer: 11%

Question: What about the “Population Healthy Nuclei (%)” value [5] of the same compound?
Answer: 28%

Question: And the “Population Hoechst High Intensity Objects (%)” value [5]?
Answer: 16%

Question: What about the “Population Membrane Permeable-Phenotype (%)” value [5] of the same compound?
Answer: 6%

Question: And the “Population Mitochondria Different-Phenotype (%)” value [5]?
Answer: 79%

Question: What about the “Population Mitotic Cells (%)” value [5] of the same compound?
Answer: 57%

Question: And the “Population Normal (%)” value [5]?
Answer: 83%

Question: What about the “Population Pyknosed Nuclei (%)” value [5] of the same compound?
Answer: 59%

Question: And the “Population Tubulin-Different-Phenotype (%)” value [5]?
Answer: 87%

Question: And the “Total Cell Count” value [5]?
Answer: 585

Question: What about the “Population Apoptotic (%)” value [6] of the same compound?
Answer: 35%

Question: What about the “Population Fragmented Nuclei (%)” value [6] of the same compound?
Answer: 1%

Question: And the “Population Healthy Nuclei (%)” value [6]?
Answer: 67%

Question: What about the “Population Hoechst High Intensity Objects (%)” value [6] of the same compound?
Answer: 7%

Question: What about the “Population Membrane Permeable-Phenotype (%)” value [6] of the same compound?
Answer: 3%

Question: And the “Population Mitochondria Different-Phenotype (%)” value [6]?
Answer: 90%

Question: And the “Population Mitotic Cells (%)” value [6]?
Answer: 64%

Question: And the “Population Normal (%)” value [6]?
Answer: 92%

Question: And the “Population Pyknosed Nuclei (%)” value [6]?
Answer: 30%

Question: What about the “Population Tubulin-Different-Phenotype (%)” value [6] of the same compound?
Answer: 90%

Question: And the “Total Cell Count” value [6]?
Answer: 929

Question: What about the “Population Apoptotic (%)” value [1] of the same compound?
Answer: 14%

Question: And the “Population Fragmented Nuclei (%)” value [1]?
Answer: 11%

Question: What about the “Population Healthy Nuclei (%)” value [1] of the same compound?
Answer: 67%

Question: And the “Population Hoechst High Intensity Objects (%)” value [1]?
Answer: 8%

Question: And the “Population Membrane Permeable-Phenotype (%)” value [1]?
Answer: 6%

Question: What about the “Population Mitochondria Different-Phenotype (%)” value [1] of the same compound?
Answer: 9%

Question: And the “Population Mitotic Cells (%)” value [1]?
Answer: 85%

Question: What about the “Population Normal (%)” value [1] of the same compound?
Answer: 91%

Question: What about the “Population Pyknosed Nuclei (%)” value [1] of the same compound?
Answer: 21%

Question: What about the “Population Tubulin-Different-Phenotype (%)” value [1] of the same compound?
Answer: 25%

Question: And the “Total Cell Count” value [1]?
Answer: 633

Question: And the “Population Apoptotic (%)” value [2]?
Answer: 13%

Question: What about the “Population Fragmented Nuclei (%)” value [2] of the same compound?
Answer: 6%

Question: And the “Population Healthy Nuclei (%)” value [2]?
Answer: 87%

Question: And the “Population Hoechst High Intensity Objects (%)” value [2]?
Answer: 3%

Question: What about the “Population Mitochondria Different-Phenotype (%)” value [2] of the same compound?
Answer: 21%

Question: What about the “Population Mitotic Cells (%)” value [2] of the same compound?
Answer: 86%

Question: What about the “Population Normal (%)” value [2] of the same compound?
Answer: 96%

Question: And the “Population Pyknosed Nuclei (%)” value [2]?
Answer: 6%

Question: And the “Population Tubulin-Different-Phenotype (%)” value [2]?
Answer: 36%

Question: And the “Total Cell Count” value [2]?
Answer: 1412

Question: What about the “Population Apoptotic (%)” value [7] of the same compound?
Answer: 61%

Question: And the “Population Fragmented Nuclei (%)” value [7]?
Answer: 13%

Question: And the “Population Healthy Nuclei (%)” value [7]?
Answer: 25%

Question: And the “Population Hoechst High Intensity Objects (%)” value [7]?
Answer: 18%

Question: And the “Population Membrane Permeable-Phenotype (%)” value [7]?
Answer: 7%

Question: And the “Population Mitochondria Different-Phenotype (%)” value [7]?
Answer: 81%

Question: What about the “Population Mitotic Cells (%)” value [7] of the same compound?
Answer: 38%

Question: What about the “Population Normal (%)” value [7] of the same compound?
Answer: 81%

Question: And the “Population Pyknosed Nuclei (%)” value [7]?
Answer: 60%

Question: What about the “Population Tubulin-Different-Phenotype (%)” value [7] of the same compound?
Answer: 85%

Question: And the “Total Cell Count” value [7]?
Answer: 551

Question: And the “Population Apoptotic (%)” value [8]?
Answer: 43%

Question: What about the “Population Fragmented Nuclei (%)” value [8] of the same compound?
Answer: 1%

Question: And the “Population Healthy Nuclei (%)” value [8]?
Answer: 59%

Question: And the “Population Hoechst High Intensity Objects (%)” value [8]?
Answer: 10%

Question: What about the “Population Membrane Permeable-Phenotype (%)” value [8] of the same compound?
Answer: 2%

Question: What about the “Population Mitochondria Different-Phenotype (%)” value [8] of the same compound?
Answer: 95%

Question: And the “Population Mitotic Cells (%)” value [8]?
Answer: 56%

Question: And the “Population Normal (%)” value [8]?
Answer: 89%

Question: And the “Population Pyknosed Nuclei (%)” value [8]?
Answer: 38%

Question: What about the “Population Tubulin-Different-Phenotype (%)” value [8] of the same compound?
Answer: 77%

Question: What about the “Total Cell Count” value [8] of the same compound?
Answer: 913

Question: And the “Population Apoptotic (%)” value [3]?
Answer: 17%

Question: What about the “Population Fragmented Nuclei (%)” value [3] of the same compound?
Answer: 8%

Question: And the “Population Healthy Nuclei (%)” value [3]?
Answer: 80%

Question: What about the “Population Hoechst High Intensity Objects (%)” value [3] of the same compound?
Answer: 6%

Question: What about the “Population Membrane Permeable-Phenotype (%)” value [3] of the same compound?
Answer: 10%

Question: And the “Population Mitochondria Different-Phenotype (%)” value [3]?
Answer: 8%

Question: What about the “Population Mitotic Cells (%)” value [3] of the same compound?
Answer: 82%

Question: And the “Population Normal (%)” value [3]?
Answer: 93%

Question: What about the “Population Pyknosed Nuclei (%)” value [3] of the same compound?
Answer: 11%

Question: What about the “Population Tubulin-Different-Phenotype (%)” value [3] of the same compound?
Answer: 31%

Question: And the “Total Cell Count” value [3]?
Answer: 745

Question: And the “Population Apoptotic (%)” value [4]?
Answer: 5%

Question: What about the “Population Fragmented Nuclei (%)” value [4] of the same compound?
Answer: 15%

Question: And the “Population Hoechst High Intensity Objects (%)” value [4]?
Answer: 2%

Question: And the “Population Mitotic Cells (%)” value [4]?
Answer: 94%

Question: And the “Population Normal (%)” value [4]?
Answer: 97%

Question: And the “Population Pyknosed Nuclei (%)” value [4]?
Answer: 4%

Question: What about the “Population Tubulin-Different-Phenotype (%)” value [4] of the same compound?
Answer: 37%

Question: And the “Total Cell Count” value [4]?
Answer: 2203
